The results in this text go back to ChEMBL document CHEMBL3758073, “Synthesis and Biochemical Evaluation of 3-Phenoxy-1,4-diarylazetidin-2-ones as Tubulin-Targeting Antitumor Agents” (J Med Chem, 2016).

Data set [1] relates to MCF7. As to the kind of experiment: Antiproliferative activity against human MCF7 cells assessed as cell viability pre-incubated for 24 hrs with CO2 followed by compound addition after 72 hrs by MTT assay. The class given is functional, cell-based. The gist of the method:
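MCF-7 grown in Eagle's MEM with 10% FBS, 2 mM L-glutamine, penicillin/streptomycin and 1% non-essential amino acids. Cells seeded at 2.5 x 10⁴ cells/mL, 24 h at 37 °C, then dosed from ethanol stocks over 1 nM–100 µM (vehicle 1% v/v ethanol) for 72 h. MTT at 1 mg/mL final, 2 h in the dark, DMSO solubilisation. Viability set against untreated controls; IC50 is the mean of three experiments in triplicate.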

Data set [2] relates to MCF7. As to the kind of experiment: Cytotoxicity against human MCF7 cells assessed as induction of cell death at 10 uM after 72 hrs by LDH assay. The class given is cell-based. The note with it: mcf7, 72 h. The gist of the method: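 Cell death in MCF-7 measured by LDH release. Seeding and dosing as for the MTT assay; after 72 h, lysis solution added to blank wells for 1 h to give 100% death. Supernatant mixed with substrate (INT to formazan) for 30 min at rt in the dark, then stopped and read at 490 nm. Percentage cell death reported at 10 μM; assays in triplicate.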

Consider `COc1ccc([C@@H]2[C@H](Oc3ccccc3)C(=O)N2c2cc(OC)c(OC)c(OC)c2)cc1N`, for which the 50% inhibitory concentration (IC50) with MCF7 [1] came to 12.2 µM. For the same compound, in the data set on MCF7 [2], the Activity worked out at 7.7%.
Turning to `COc1ccc([C@@H]2[C@H](Oc3ccccc3)CN2c2cc(OC)c(OC)c(OC)c2)cc1O`, the IC50 with MCF7 [1] came to 3.3 µM. Besides, in the data set with MCF7 [2], the Activity is 19.8%.
For `COc1cc(N2C(=O)[C@@H](Oc3ccccc3)[C@H]2c2cc(O)c(OC)c([N+](=O)[O-])c2)cc(OC)c1OC` (relative stereo), in that order: 69 µM and 12.1%.
Take `COc1ccc(N2C(=O)[C@@H](Oc3ccccc3)[C@H]2c2ccc(OC)c(O)c2)cc1` (relative stereo): the half-inhibitory concentration (IC50) with MCF7 [1] was 49 µM. Also, the Activity in the data set with MCF7 [2] was 10.4%.
Regarding `COc1cc(N2C(=O)[C@@H](Oc3ccccc3)[C@H]2c2cccc([N+](=O)[O-])c2)cc(OC)c1OC` (relative stereo), the IC50 in the data set on MCF7 [1] was 30 µM. Moreover, the Activity in the data set with MCF7 [2] is on record as 16.7%.
For `COc1cc(N2C(=O)[C@@H](Oc3ccccc3)[C@H]2c2ccc(N=[N+]=[N-])cc2)cc(OC)c1OC` (relative stereo), in that order: 23 µM and 5.8%.
For `COc1ccc([C@@H]2[C@@H](Oc3ccccc3)C(=O)N2c2cc(OC)c(OC)c(OC)c2)cc1[N+](=O)[O-]` (relative stereo), in that order: 4.1 µM and 5.2%.
On to `COc1cc(N2C(=O)[C@@H](Oc3ccccc3)[C@H]2c2ccc(Br)cc2)cc(OC)c1OC` (relative stereo), for which the IC50 in the data set on MCF7 [1] is 48 µM.
As to `COc1cc([N+](=O)[O-])c([C@@H]2[C@H](Oc3ccccc3)C(=O)N2c2cc(OC)c(OC)c(OC)c2)cc1O` (relative stereo), in the data set on MCF7 [1], the IC50 is 59 µM. Further, the Activity in the data set with MCF7 [2] came out at 9.9%.
With `COc1ccc([C@@H]2[C@H](Oc3ccccc3)C(=O)N2c2cc(OC)c(OC)c(OC)c2)cc1NC(=O)CN` (relative stereo), the IC50 with MCF7 [1] worked out at 6.5 µM.
On to `COc1cc(N2C(=O)[C@@H](Oc3ccccc3)[C@H]2c2cccc3ccccc23)cc(OC)c1OC` (relative stereo), for which, in the data set on MCF7 [1], the IC50 came to 53 µM. Further, the Activity in the data set with MCF7 [2] was found to be 4.6%.
The corresponding values for `COc1ccc([C@@H]2[C@H](Oc3ccccc3)C(=O)N2c2cc(OC)c(OC)c(OC)c2)cc1` (relative stereo) are 35 µM and 6.5%.
The corresponding values for `COc1cc(N2C(=O)[C@@H](Oc3ccccc3)[C@H]2c2ccc(O)c(O)c2)cc(OC)c1OC` (relative stereo) are 4.5 µM and 6%.
The corresponding values for `COc1cccc([C@@H]2[C@H](Oc3ccccc3)C(=O)N2c2cc(OC)c(OC)c(OC)c2)c1` (relative stereo) are 171 µM and 22%.
Consider `COc1cc(N2C(=O)[C@@H](Oc3ccccc3)[C@H]2c2cccc(O)c2)cc(OC)c1OC` (relative stereo), for which, in the data set with MCF7 [1], the 50% inhibitory concentration (IC50) was 54 µM. Moreover, the Activity with MCF7 [2] was determined as 22%.
The corresponding values for `COc1cc(N2C(=O)[C@@H](Oc3ccccc3)[C@H]2c2ccc(C#N)cc2)cc(OC)c1OC` (relative stereo) are 31.6 µM and 4.8%.
For `COc1cc(N2C(=O)[C@@H](Oc3ccccc3)[C@H]2c2ccc(O)cc2)cc(OC)c1OC` (relative stereo), the IC50 in the data set with MCF7 [1] is 48 µM. In addition, the Activity in the data set with MCF7 [2] was determined as 0.1%.
`COc1ccc([C@@H]2[C@@H](Oc3ccccc3)C(=O)N2c2cc(OC)c(OC)c(OC)c2)cc1NC(=O)C(C)N` (relative stereo): the IC50 in the data set with MCF7 [1] stood at 0.23 µM.
As to `COc1ccc([C@@H]2[C@H](Oc3ccccc3)C(=O)N2c2cc(OC)c(OC)c(OC)c2)cc1F` (relative stereo), the IC50 in the data set on MCF7 [1] was determined as 6.3 µM. Besides, in the data set on MCF7 [2], the Activity came out at 70%.
Regarding `COc1cc(N2C(=O)[C@@H](Oc3ccccc3)[C@H]2c2ccc(SC)cc2)cc(OC)c1OC` (relative stereo), in the data set on MCF7 [1], the concentration for half-maximal inhibition (IC50) stood at 7.7 µM. In the data set on MCF7 [2], the Activity stood at 8.1%.
For the compound `COc1ccc([C@@H]2[C@H](Oc3ccccc3)C(=O)N2c2cc(OC)c(OC)c(OC)c2)cc1NC(=O)C(C)N` (relative stereo), the IC50 in the data set with MCF7 [1] came out at 9.2 µM.
Consider `COc1ccc([C@@H]2[C@H](Oc3ccccc3)C(=O)N2c2cc(OC)c(OC)c(OC)c2)cc1[N+](=O)[O-]` (relative stereo), for which, in the data set with MCF7 [1], the 50% inhibitory concentration (IC50) is 69 µM. In addition, in the data set on MCF7 [2], the Activity stood at 5.3%.
The corresponding values for `COc1cc(N2C(=O)[C@@H](Oc3ccccc3)[C@H]2c2ccc3ccccc3c2)cc(OC)c1OC` (relative stereo) are 282 µM and 10.7%.
As for `COc1cc([C@@H]2[C@H](Oc3ccccc3)C(=O)N2c2cc(OC)c(OC)c(OC)c2)cc(OC)c1OC` (relative stereo), the IC50 with MCF7 [1] was 29 µM. Moreover, the Activity in the data set with MCF7 [2] is given as 0%.
The corresponding values for `COc1ccc([C@@H]2[C@H](Oc3ccccc3)C(=O)N2c2cc(OC)c(OC)c(OC)c2)cc1Br` (relative stereo) are 5.1 µM and 6.4%.
Take `CCOC(=O)/C=C/c1ccc([C@@H]2[C@H](Oc3ccccc3)C(=O)N2c2cc(OC)c(OC)c(OC)c2)cc1` (relative stereo): in the data set with MCF7 [1], the concentration for half-maximal inhibition (IC50) worked out at 87 µM.
On to `COc1ccc([C@@H]2[C@H](Oc3ccccc3)C(=O)N2c2cc(OC)c(OC)c(OC)c2)cc1OC` (relative stereo), for which the IC50 in the data set on MCF7 [1] stood at 26 µM. Moreover, in the data set with MCF7 [2], the Activity is reported as 11.2%.
On to `COc1cc(N2C(=O)[C@@H](Oc3ccccc3)[C@H]2c2ccc([N+](=O)[O-])cc2)cc(OC)c1OC` (relative stereo), for which, in the data set with MCF7 [1], the concentration for half-maximal inhibition (IC50) came to 63 µM. In addition, the Activity with MCF7 [2] is listed as 27%.
The corresponding values for `COc1cc([C@@H]2[C@H](Oc3ccccc3)C(=O)N2c2cc(OC)c(OC)c(OC)c2)ccc1O` (relative stereo) are 32 µM and 5.1%.
As to `COc1ccc([C@@H]2[C@@H](Oc3ccccc3)C(=O)N2c2cc(OC)c(OC)c(OC)c2)cc1Br` (relative stereo), the IC50 in the data set with MCF7 [1] was found to be 31 µM. Moreover, the Activity with MCF7 [2] came out at 3.9%.
As for `COc1ccc([C@@H]2[C@@H](Oc3ccccc3)C(=O)N2c2cc(OC)c(OC)c(OC)c2)cc1OP(=O)(O)O` (relative stereo), the concentration for half-maximal inhibition (IC50) with MCF7 [1] stood at 23 µM.
In the case of `COc1ccc([C@@H]2[C@H](Oc3ccccc3)C(=O)N2c2cc(OC)c(OC)c(OC)c2)c([N+](=O)[O-])c1O` (relative stereo), the IC50 in the data set with MCF7 [1] turned out to be 89 µM. Further, the Activity in the data set with MCF7 [2] is listed as 12.7%.
For `COc1cc(N2C(=O)[C@@H](Oc3ccccc3)[C@H]2c2ccc3c(c2)OCO3)cc(OC)c1OC` (relative stereo), in that order: 48 µM and 8.3%.
Take `COc1cc(N2C(=O)[C@@H](Oc3ccccc3)[C@H]2c2ccc([S+](C)[O-])cc2)cc(OC)c1OC` (relative stereo): the 50% inhibitory concentration (IC50) in the data set on MCF7 [1] amounted to 20 µM. Besides, the Activity in the data set with MCF7 [2] worked out at 1.7%.
In the case of `COc1ccc([C@@H]2[C@H](Oc3ccccc3)C(=O)N2c2cc(OC)c(OC)c(OC)c2)cc1OP(=O)(O)O` (relative stereo), the half-maximal inhibitory concentration (IC50) in the data set on MCF7 [1] amounted to 42 µM.
Turning to `COc1cc(N2C(=O)[C@@H](Oc3ccccc3)[C@H]2c2ccc(S(C)(=O)=O)cc2)cc(OC)c1OC` (relative stereo), in the data set with MCF7 [1], the concentration for half-maximal inhibition (IC50) was 62 µM. Besides, the Activity with MCF7 [2] was 10.2%.
For `COc1ccc([C@@H]2[C@@H](Oc3ccccc3)C(=O)N2c2cc(OC)c(OC)c(OC)c2)cc1` (relative stereo), in that order: 6.9 µM and 7.3%.
